Each block holds one compound with its values, some of them ahead of it. Calls of active or inactive are those of the source. No cut-off for these calls is given here.
Key:
[1] = target: hERG (KCNH2) (Homo sapiens, UniProt Q12809); experiment: Inhibition of human ERG expressed in CHO cells at 0.1 uM incubated for 1 min at -80 mV holding potential by manual patch clamp assay relative to control; format: cell-based; settings: CHO cells expressing human ERG
[2] = species: Danio rerio; experiment: Cognition enhancement in aluminium chloride-induced Alzheimer's disease zebra fish model assessed as Dyskinesia recovery rate at 50 uM treated from 3 dpf to 5 dpf relative to control; format: functional
In short: (§1)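 Zebrafish larvae were exposed to 150 µM AlCl₃ from 3 to 5 dpf, with the test drug co-administered over the same 3–5 dpf window. There were 30 fish per group. Dyskinesia recovery rate (DRR) and response efficiency (RE) were both calculated from the average swimming speed of drug-treated fish, with p values reported.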

[3] = species: Danio rerio; experiment: Cognition enhancement in aluminium chloride-induced Alzheimer's disease zebra fish model assessed as Response efficiency at 10 uM treated from 3 dpf to 5 dpf relative to control; format: functional; in short: as §1
[4] = species: Danio rerio; experiment: Cognition enhancement in aluminium chloride-induced Alzheimer's disease zebra fish model assessed as Response efficiency at 250 uM treated from 3 dpf to 5 dpf relative to control; format: functional; in short: as §1
[5] = species: Danio rerio; experiment: Cognition enhancement in aluminium chloride-induced Alzheimer's disease zebra fish model assessed as Response efficiency at 50 uM treated from 3 dpf to 5 dpf relative to control; format: functional; in short: as §1
[6] = species: Danio rerio; experiment: Cognition enhancement in aluminium chloride-induced Alzheimer's disease zebra fish model assessed as Dyskinesia recovery rate at 10 uM treated from 3 dpf to 5 dpf relative to control; format: functional; in short: as §1
[7] = tested on: Mus musculus; experiment: Cognition enhancement in aluminium trichloride-induced amnesia mouse model assessed as total swimming time at 2 mg/kg administered via gastric gavage for 30 days by SMG-2 programmable water maze test; format: functional, organism-based
[8] = species: Danio rerio; experiment: Cognition enhancement in aluminium chloride-induced Alzheimer's disease zebra fish model assessed as Dyskinesia recovery rate at 250 uM treated from 3 dpf to 5 dpf relative to control; format: functional; in short: as §1
[9] = tested on: Mus musculus; experiment: Cognition enhancement in aluminium trichloride-induced amnesia mouse model assessed as error times at 2 mg/kg administered via gastric gavage for 30 days by SMG-2 programmable water maze test; format: functional, organism-based
[10] = target: Amyloid-beta precursor protein (Homo sapiens) (UniProt P05067); experiment: Inhibition of HFIP-pretreated amyloid beta (1 to 42) (unknown origin) self-aggregation at 20 uM after 72 hrs by uranyl acetate staining based transmission electron microscopy
Chain of Amyloid-beta precursor protein (Homo sapiens) (P05067 whole entry): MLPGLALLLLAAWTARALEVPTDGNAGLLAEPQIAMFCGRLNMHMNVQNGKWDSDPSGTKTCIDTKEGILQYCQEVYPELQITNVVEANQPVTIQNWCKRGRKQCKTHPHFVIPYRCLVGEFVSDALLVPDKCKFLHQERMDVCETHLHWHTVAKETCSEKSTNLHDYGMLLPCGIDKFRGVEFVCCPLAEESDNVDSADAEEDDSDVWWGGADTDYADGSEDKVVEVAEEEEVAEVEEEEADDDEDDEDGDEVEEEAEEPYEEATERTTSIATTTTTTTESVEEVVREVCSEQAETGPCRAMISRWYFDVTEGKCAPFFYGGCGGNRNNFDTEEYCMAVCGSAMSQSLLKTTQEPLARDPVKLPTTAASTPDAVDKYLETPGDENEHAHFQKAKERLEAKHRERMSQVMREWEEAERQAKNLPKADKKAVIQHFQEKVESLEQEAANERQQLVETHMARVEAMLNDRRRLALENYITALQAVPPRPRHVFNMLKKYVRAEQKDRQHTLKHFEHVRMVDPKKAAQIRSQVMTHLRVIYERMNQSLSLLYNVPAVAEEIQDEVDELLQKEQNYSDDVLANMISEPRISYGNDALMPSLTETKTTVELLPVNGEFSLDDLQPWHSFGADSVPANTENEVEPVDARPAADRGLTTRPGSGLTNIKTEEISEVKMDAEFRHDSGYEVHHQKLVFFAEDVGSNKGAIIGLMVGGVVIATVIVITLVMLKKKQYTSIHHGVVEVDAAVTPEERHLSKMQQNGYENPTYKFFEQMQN
In short: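 Aβ1-42 was incubated alone or with compound for 72 h at 37 °C. Fibril formation was then examined by transmission electron microscopy, with curcumin as positive control.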

[11] = Metal chelating activity assessed as compound-Zn2+ complex formation at 25 uM incubated for 5 mins in presence of 25 uM ZnCl2 by UV-visible spectrophotometry
[12] = Metal chelating activity assessed as compound-Fe2+ complex formation at 25 uM incubated for 5 mins in presence of 25 uM FeSO4 by UV-visible spectrophotometry
[13] = target: Amyloid-beta precursor protein (Homo sapiens) (UniProt P05067); experiment: Inhibition of HFIP-pretreated amyloid beta (1 to 42) (unknown origin) self-aggregation at 20 uM after 48 hrs by thioflavin-T fluorescence assay
[14] = Metal chelating activity assessed as compound-Cu2+ complex formation by measuring decrease in absorption with spectral shift to red end at 25 uM incubated for 5 mins in presence of 25 uM CuCl2 by UV-visible spectrophotometry

Chain of hERG (KCNH2) (Q12809 whole entry): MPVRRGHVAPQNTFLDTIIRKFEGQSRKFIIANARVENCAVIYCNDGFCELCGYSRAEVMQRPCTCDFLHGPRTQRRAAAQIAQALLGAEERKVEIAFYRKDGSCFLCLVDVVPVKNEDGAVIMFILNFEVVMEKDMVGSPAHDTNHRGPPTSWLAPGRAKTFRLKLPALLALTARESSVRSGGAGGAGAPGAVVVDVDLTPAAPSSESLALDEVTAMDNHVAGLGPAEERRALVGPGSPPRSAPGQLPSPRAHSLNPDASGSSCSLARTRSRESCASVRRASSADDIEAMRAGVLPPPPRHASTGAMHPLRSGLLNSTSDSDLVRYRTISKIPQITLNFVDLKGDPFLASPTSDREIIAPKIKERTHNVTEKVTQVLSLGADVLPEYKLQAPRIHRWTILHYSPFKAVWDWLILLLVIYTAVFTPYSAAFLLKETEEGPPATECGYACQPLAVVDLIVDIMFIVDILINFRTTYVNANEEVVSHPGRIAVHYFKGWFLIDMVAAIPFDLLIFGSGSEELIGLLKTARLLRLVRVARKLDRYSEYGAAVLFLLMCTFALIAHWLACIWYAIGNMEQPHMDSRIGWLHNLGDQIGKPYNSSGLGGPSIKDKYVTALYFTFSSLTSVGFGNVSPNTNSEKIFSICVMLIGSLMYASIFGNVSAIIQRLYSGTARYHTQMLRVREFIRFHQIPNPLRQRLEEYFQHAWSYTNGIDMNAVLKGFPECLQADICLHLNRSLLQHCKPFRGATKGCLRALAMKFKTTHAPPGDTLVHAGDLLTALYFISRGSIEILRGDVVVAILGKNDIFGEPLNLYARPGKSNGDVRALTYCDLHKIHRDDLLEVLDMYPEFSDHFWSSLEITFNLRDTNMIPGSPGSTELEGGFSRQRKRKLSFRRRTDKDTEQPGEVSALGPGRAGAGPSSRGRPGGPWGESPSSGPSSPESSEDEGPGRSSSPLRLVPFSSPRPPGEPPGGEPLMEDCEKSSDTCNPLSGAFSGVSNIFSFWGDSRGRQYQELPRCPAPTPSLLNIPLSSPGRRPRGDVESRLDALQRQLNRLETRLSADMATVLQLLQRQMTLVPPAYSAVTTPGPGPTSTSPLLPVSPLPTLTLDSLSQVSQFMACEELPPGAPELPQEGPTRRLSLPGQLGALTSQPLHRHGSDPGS

SMILES: COc1cc(N)c(Cl)cc1C(=O)N[C@H]1CCN(CCCOc2ccc(F)cc2)C[C@H]1OC [REL-CISAPRIDE]
- inhibition at 1 min, 0.1 µM [1]: 89%

SMILES: CCN(C)C(=O)Oc1cccc([C@H](C)N(C)C)c1 [RIVASTIGMINE]
- Activity [2]: 64%
- Activity [3]: 126.3%
- Activity [4]: 175.1%
- Activity [5]: 86.6%
- Activity [6]: 53.4%
- Activity [7]: inactive
- Activity [8]: 58.6%
- Activity [9]: inactive

- inhibition [10]: Active
- Activity [11]: Active
- Activity [12]: Active
- inhibition [13]: 44%
- Activity [14]: Active
SMILES: CC(c1cc(O)c2ncccc2c1)N(C)C (centres undefined)
